Activity calls are given as the source filed them. The calls are words filed in the database; no cut-off is given here.
Assays:
[1] = tested on: A2058; assay: Induction of cell cycle arrest in human A2058 cells assessed as increase in accumulation at subG1 phase at 10 uM after 16 hrs by propidium iodide staining based flow cytometric method; type: functional
How it was run: (§1)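 Seeded at 3×10^5 cells/well for 24 h at 37°C, then exposed to 10 µM inhibitor or 0.5% (v/v) DMSO for 8 or 16 h. Trypsin-harvested, fixed in cold 70% ethanol at -20°C for 1 h, stained 30 min at 4°C with 50 µg/mL PI in non-lysis solution. Phase distribution (sub-G1, G0/G1, S, G2/M) read by FACScan; triplicate experiments, mean ± SE.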

[2] = target: T1, M-phase inducer phosphatase 1 (Homo sapiens, UniProt P30304); assay: Inhibition of N-terminal His6-tagged human CDC25A (336 to 508 residues) expressed in Escherichia coli BL21(DE3) cells using OMFP as substrate by double reciprocal Lineweaver-Burk plot analysis
T1 sequence (P30304 whole entry): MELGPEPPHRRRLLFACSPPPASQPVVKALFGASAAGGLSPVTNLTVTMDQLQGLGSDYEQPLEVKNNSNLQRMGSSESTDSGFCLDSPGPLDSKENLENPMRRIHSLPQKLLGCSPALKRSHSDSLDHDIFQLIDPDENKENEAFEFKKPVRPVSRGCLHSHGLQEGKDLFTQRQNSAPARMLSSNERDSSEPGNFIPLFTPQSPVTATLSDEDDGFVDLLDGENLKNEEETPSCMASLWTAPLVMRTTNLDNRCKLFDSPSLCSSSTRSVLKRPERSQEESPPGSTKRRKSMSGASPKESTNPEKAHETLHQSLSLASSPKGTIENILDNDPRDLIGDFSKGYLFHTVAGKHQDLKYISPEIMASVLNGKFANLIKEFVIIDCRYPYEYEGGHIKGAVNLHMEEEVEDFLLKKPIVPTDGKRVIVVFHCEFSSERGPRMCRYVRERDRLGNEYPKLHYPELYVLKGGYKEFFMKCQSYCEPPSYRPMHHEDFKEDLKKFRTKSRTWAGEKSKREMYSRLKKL
How it was run: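 Recombinant CDC25 form (15–25 nM) in 20 mM Tris-HCl pH 7.8, 0.5 mM TCEP, 1% (v/v) DMSO, with or without inhibitor. Reaction started with 0.5–25 µM OMFP; O-methylfluorescein formation followed continuously at 30°C (ex 485/em 530 nm). Initial rates (AU/min) analysed in Lineweaver-Burk plots for Vmax, KM and mechanism; Ki averaged from at least three independent experiments, only roughly estimated for mixed inhibition.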

[3] = tested on: A2058; assay: Induction of cell cycle arrest in human A2058 cells assessed as increase in accumulation at G2/M phase at 10 uM after 8 hrs by propidium iodide staining based flow cytometric method; type: functional; how it was run: as §1
[4] = target: T2, M-phase inducer phosphatase 2 (Homo sapiens) (UniProt P30305); assay: Inhibition of CDC25B in human A375 cells assessed as increase in phosphorylated cdk1 level at 10 uM after 8 hrs by Western blot analysis; type: cell-based
T2 sequence (whole entry): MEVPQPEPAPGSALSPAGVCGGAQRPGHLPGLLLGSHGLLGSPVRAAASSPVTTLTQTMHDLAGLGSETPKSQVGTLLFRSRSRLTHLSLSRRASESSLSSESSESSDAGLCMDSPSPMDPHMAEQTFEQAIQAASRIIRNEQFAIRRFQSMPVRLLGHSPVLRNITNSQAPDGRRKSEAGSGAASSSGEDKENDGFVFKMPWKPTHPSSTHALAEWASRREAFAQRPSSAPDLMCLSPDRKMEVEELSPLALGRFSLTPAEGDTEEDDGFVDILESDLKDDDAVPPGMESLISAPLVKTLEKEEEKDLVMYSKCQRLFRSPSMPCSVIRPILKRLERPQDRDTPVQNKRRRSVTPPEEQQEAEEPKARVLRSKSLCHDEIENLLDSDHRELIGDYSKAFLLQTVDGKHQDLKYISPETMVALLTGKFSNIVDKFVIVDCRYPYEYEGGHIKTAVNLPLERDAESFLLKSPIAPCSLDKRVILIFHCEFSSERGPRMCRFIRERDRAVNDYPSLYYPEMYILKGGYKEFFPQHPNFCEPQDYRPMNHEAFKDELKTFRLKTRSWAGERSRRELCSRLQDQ
How it was run: (§2)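 After 24 h at 3×10^5 cells, 8 h treatment with 10 µM inhibitor or 0.5% DMSO. Lysis in ice-cold modified RIPA with Na3VO4, NaF and protease inhibitors; Bradford-normalised equal protein on 12% SDS-PAGE. Rabbit polyclonal anti-p-Cdk1 overnight at 4°C, HRP secondary, ECL detection; β-actin loading control.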

[5] = tested on: A-375; assay: Induction of cell cycle arrest in human A375 cells assessed as increase in accumulation at subG1 phase at 10 uM after 16 hrs by propidium iodide staining based flow cytometric method; type: functional; how it was run: as §1
[6] = target: T2, M-phase inducer phosphatase 2 (Homo sapiens); assay: Inhibition of N-terminal His6-tagged human CDC25B (377 to 550 residues) expressed in Escherichia coli BL21(DE3) cells at 10 uM by spectrofluorimetric analysis
[7] = tested on: A2058; assay: Cytotoxicity against human A2058 cells at 2.5 uM after 72 hrs by MTT assay; type: functional, cell-based
How it was run: (§3)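 Cells seeded at 4×10^4/well, treated 24 h after plating with inhibitor or 0.5% (v/v) DMSO vehicle for 24, 48 or 72 h. MTT added, 3 h at 37°C under 5% CO2, formazan solubilised, absorbance at 570 nm. Viability in arbitrary units, mean ± SE of at least three independent experiments versus control. Cells grown in DMEM/10% FBS at 37°C, 5% CO2; BJ-5ta cultured in 4:1 DMEM/Medium 199 with hygromycin B.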

[8] = target: T2, M-phase inducer phosphatase 2 (Homo sapiens); assay: Inhibition of CDC25B in human A2058 cells assessed as increase in phosphorylated cdk1 level at 10 uM after 8 hrs by Western blot analysis; type: cell-based; how it was run: as §2
[9] = tested on: A2058; assay: Induction of cell cycle arrest in human A2058 cells assessed as increase in accumulation at G2/M phase at 10 uM after 16 hrs by propidium iodide staining based flow cytometric method; type: functional; how it was run: as §1
[10] = tested on: A-375; assay: Induction of cell cycle arrest in human A375 cells assessed as decrease in accumulation at G0/G1 phase at 10 uM after 16 hrs by propidium iodide staining based flow cytometric method; type: functional; how it was run: as §1
[11] = tested on: A2058; assay: Cytotoxicity against human A2058 cells at 50 uM after 48 hrs by MTT assay; type: functional, cell-based; how it was run: as §3
[12] = tested on: A2058; assay: Inhibition of colony formation in human A2058 cells at 0.625 to 10 uM after 10 days by crystal violet staining based assay; type: functional, cell-based
How it was run: (§4)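 Seeded in duplicate at 4×10^2 cells/well; after 2–3 days treated with 0.5% (v/v) DMSO or 0.625–10 µM inhibitor for 10 days at 37°C. Stained 1 h with 1% crystal violet in 50% ethanol; colonies of ≥50 cells counted, expressed as percentage, mean ± SE of at least three experiments.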

[13] = tested on: A-375; assay: Inhibition of colony formation in human A375 cells at 0.625 to 10 uM after 10 days by crystal violet staining based assay; type: functional, cell-based; how it was run: as §4

Ki [2]: 3 µM | inhibition [4]: Active | inhibition [6]: inactive | inhibition [8]: Active
SMILES: CCOC(=O)c1cccc(Nc2cc(OC)cc3ccccc23)c1
Activity [1]: inactive | Activity [3]: Active | Activity [5]: Active | Activity [7]: Active | Activity [9]: Active | Activity [10]: Active | Activity [11]: Active | inhibition [12]: Active | inhibition [13]: Active
